Source: PubChem (several laboratories)
MrgX1 agonist = activates human MrgX1 receptor signaling; Q96LB2; MrgX1-HEK293 cells, Fluo-4 calcium fluorescence, agonist mode; stronger effect = higher value; B-score at 10 µM; hit rate 0.44% among 310,000;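 active = calcium response B-score plate-corrected fluorescence ratio at least 3 library SD, with starting fluorescence B-score inside 5 SD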
Target sequence (Q96LB2 whole entry, looked up): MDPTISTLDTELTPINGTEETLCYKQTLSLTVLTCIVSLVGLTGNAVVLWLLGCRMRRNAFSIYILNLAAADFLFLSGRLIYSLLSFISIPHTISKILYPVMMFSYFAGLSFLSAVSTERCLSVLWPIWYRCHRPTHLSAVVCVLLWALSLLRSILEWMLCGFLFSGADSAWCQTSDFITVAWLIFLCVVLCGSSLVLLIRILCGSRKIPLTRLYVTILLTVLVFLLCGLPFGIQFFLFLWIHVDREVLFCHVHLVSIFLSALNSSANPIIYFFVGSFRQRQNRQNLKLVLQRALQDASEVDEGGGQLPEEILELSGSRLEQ
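Material: MrgX1-expressing HEK293 cells / Dosing: compound as first of three additions / Incubation: overnight seeding, then 1 h dark dye loading / Signal: Fluo-4 NW calcium fluorescence / Evaluation: B-scored fluorescence response ratio / Benchmarks: positive and negative control wells on each plate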
RGS4 inh = human RGS4 inhibition. hit rate 0.45% among 310,000. B-score at 10 µM. P49798. HEK293 M3R/RGS4 inducible, Fluo-4 calcium flux; stronger effect = higher value; triggered by carbachol at its EC20;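 active = B-score, a plate-corrected calcium signal, over three deviations above library mean, with baseline fluorescence within five deviations of library mean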;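 note: RGS4 expression induced by doxycycline in cells with stable M3 receptor; B-score is computed from the integrated fluorescence ratio over baseline after carbachol; higher B-score means a larger calcium signal and so more RGS4 inhibition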
Target sequence (P49798 whole entry, looked up): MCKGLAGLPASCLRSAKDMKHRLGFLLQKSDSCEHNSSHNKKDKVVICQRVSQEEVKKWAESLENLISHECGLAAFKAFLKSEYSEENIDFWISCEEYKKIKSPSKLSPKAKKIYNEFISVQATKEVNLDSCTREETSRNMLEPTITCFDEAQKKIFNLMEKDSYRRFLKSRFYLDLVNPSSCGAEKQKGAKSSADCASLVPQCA
MrgX1 antagonist = human MrgX1 receptor antagonism, primary screen; Q96LB2; MRGX1-HEK293 calcium flux, Fluo-4, BAM8-22 antagonism; stronger effect = lower value; B-score at 10 µM; hit rate 1.3% among 310,000; AID 588676;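 active = calcium-response B-score plate-corrected more than 3 library SD below zero, starting fluorescence within 5 deviations, no agonist response on first addition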;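 note: peak minus trough fluorescence over baseline after final BAM8-22 challenge near maximal dose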
Hep lipid drop = hepatic lipid droplet formation modulation; AML12 mouse hepatocytes, oleate lipid droplets, BODIPY imaging; inhibition, % at 6.5 µM; hit rate 0.4% among 240,000;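 active = lipid droplet intensity inhibited by at least 50%, with more than 500 cells counted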
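Assay system: AML12 mouse liver cells | Compound: 6.5 µM single-point dosing | Schedule: Overnight exposure | Technique: Fluorescence imaging, 20x objective, two fields per well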
RGS4 pot = RGS4 potentiation or activation | HEK293 M3R/inducible RGS4, carbachol calcium flux Fluo4; stronger effect = lower value | B-score at 10 µM | hit rate 0.92% among 310,000 | AID 463111;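 active = B-score of the integrated calcium signal more than 4 SD below the library mean, with starting fluorescence not abnormally high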;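 note: negative B-score means reduced calcium response which marks RGS4 activation or potentiation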
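Reagent: ECmax carbachol challenge; Test system: M3R-expressing HEK293 line, RGS4 induced by doxycycline; Schedule: overnight RGS4 induction, 30 min dye load 37 °C, 20 min compound RT; Detection: calcium dye Fluo4 fluorescence; Read-out: Agonist-evoked peak-minus-minimum fluorescence over baseline, integrated ratio, B score.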
MrgX1 allo act = allosterically activates human MrgX1 receptor signaling; B-score at 10 µM; MrgX1-HEK293, Fluo-4 calcium flux, FDSS; stronger effect = higher value; Q96LB2; hit rate 0.63% among 310,000; AID 588675;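 active = plate-corrected calcium response at least 3 library SD above typical, normal starting fluorescence, not activating the receptor alone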;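 note: compound read alongside a low EC10 to EC30 dose of BAM8-22 agonist; peak minus trough fluorescence over baseline measured at the second addition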
RGS4 inh valid = RGS4 inhibitor validation; HEK293 M3R/RGS4, carbachol calcium Fluo-4 fluorescence; carbachol added at its EC20; 0 = buffer wells, 100 = carbachol control; AID 492999; calcium response, % at 10 µM; hit rate 65% among 1,700; shares compounds with RGS4 inh;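 active = duplicate-averaged calcium response above the buffer-only control mean plus 5 SD of those controls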;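 note: integrated fluorescence ratio F max minus min over baseline F0; higher response in RGS4-induced cells means RGS4 inhibition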
RGS4 uninduced = checks RGS4 inhibitor effects in non-induced HEK293 M3R cells | hit rate 20% among 1,900 | shares compounds with RGS4 inh | carbachol calcium Fluo-4; submaximal (EC20) carbachol stimulus; buffer wells 0%, carbachol control wells 100% | activity (percent), % at 10 µM; call rule not given here;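 note: RGS4 induction absent so cells express M3R without RGS4; higher means more calcium signal and flags a non-specific hit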
RGS4 inh ctr2 = signal in non-induced cells without carbachol, RGS4 inhibitor counter-screen. shares compounds with RGS4 inh. HEK293 M3R/RGS4 non-induced, Fluo-4 calcium, no carbachol; normalised: buffer wells 0%, carbachol wells 100%. calcium response (agonist-mode artifact), % at 10 µM. hit rate 22% among 1,900. AID 493001;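 active = duplicate-averaged calcium rise in uninduced cells above buffer wells' mean plus 5 SD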
Active calls of the source: *; i = inactive; nt = not tested or not shown. A selection: hits, their analogues and other compounds. The true share with any hit is near 3.8%.

SMILES | MrgX1 agonist | RGS4 inh | MrgX1 antagonist | Hep lipid drop | RGS4 pot | MrgX1 allo act | RGS4 inh valid | RGS4 uninduced | RGS4 inh ctr2
CCOC(=O)/C(C#N)=C/c1cn(CCC(=O)O)nc1-c1cccc(Br)c1 | i | i | i | 28.7 | i | i | nt | i | i
Nc1nonc1-n1nnc(C(=O)N/N=C/c2cccc(Cl)c2)c1-c1cccs1 | i | i | i | -1.5 | i | i | nt | nt | nt
Cc1nc(-c2noc(-c3cccc(Cl)c3)n2)c(C(F)(F)F)o1 | i | i | i | -1.8 | i | i | nt | nt | nt
N#CC1=C2N=C(N)c3ccccc3N2C2=C(C(=O)CCC2)C1c1cccc(Cl)c1 (stereo not drawn) | i | i | i | -20.3 | i | i | nt | 38.0%* | 28.0%*
CC1CCN(Cc2c(C(=O)N3CCc4ccccc4C3)nc3ccc(Cl)cn23)CC1 | i | i | i | 6.4 | i | i | nt | nt | nt
CCn1c2ccccc2c2cc(NC(=O)CSc3nnc(-c4ccc(OC)c(OC)c4)n3N)ccc21 | i | i | i | nt | i | i | i | i | i
CCCCNC(=S)NC(=O)c1ccc([N+](=O)[O-])cc1 | i | i | i | nt | i | i | nt | nt | nt
COC(=O)c1cc(-c2ccc(Br)cc2)on1 | i | i | i | nt | i | i | nt | nt | nt
NNC(=O)COc1ccc(-c2n[nH]c(C(F)(F)F)c2-c2ccc(Br)cc2)c(O)c1 | i | 8.07* | i | 1.2 | i | i | 55.5%* | 61.5%* | i
O=c1[nH]c(/C=C/c2cccc([N+](=O)[O-])c2)c([N+](=O)[O-])c(=O)[nH]1 | i | i | i | -8.8 | i | i | nt | nt | nt
CCSc1n[nH]c2nc3c(c(=O)n12)C1(CCCCC1)Cc1ccccc1-3 | i | i | i | -28.7 | i | i | nt | i | i
C[C@]12C(=O)N(c3ccccc3)C(=O)N1[C@@H]1c3ccccc3OC[C@@H]1[C@H]2c1ccccc1 | i | i | i | 2.2 | i | i | i | i | i
COc1cc(C2c3c(-c4cc(Cl)c(C)cc4O)n[nH]c3C(=O)N2Cc2cccnc2)ccc1O (stereo not drawn) | i | i | i | nt | i | i | nt | i | i
COC(=O)/C=C1\N/C(=N/c2nc(C)c3cc(OC)ccc3n2)NC1=O | i | i | i | 3.2 | i | i | nt | nt | nt
CC[N+](C)(CC)CCOC(=O)C1c2ccccc2Oc2ccccc21 | i | nt | i | nt | nt | i | nt | nt | nt
CC(C)NC(=O)CN(C(=O)CCC(=O)Nc1nccs1)c1ccc2c(c1)OCO2 | i | i | i | 12.2 | i | i | nt | nt | nt
COC(=O)C1CCN(Cc2cc(=O)oc3cc(C)c(Cl)cc23)CC1 | i | 11.7* | i | 3.8 | i | i | 16.5%* | i | i
Oc1c(Cl)cc(Cl)c2c1NCCC2 | nt | 9.33* | nt | 4.2 | i | nt | 64.0%* | i | i
CCCCn1c(=O)[nH]c(=O)c2c1nc(Cn1ncc(Cl)c(Cl)c1=O)n2CCC | i | 21.1* | i | -15.4 | i | i | 33.5%* | 56.5%* | i
N#CCCN1CCN(S(=O)(=O)c2ccc(S(=O)(=O)N3CCCCCC3)cc2)CC1 | i | i | i | -18.5 | i | i | nt | nt | nt
CCOC(=O)C1=NN(C(=O)c2ccccc2)C(O)(c2ccc(C)cc2)C1 (stereo not drawn) | i | i | i | 2.8 | i | i | nt | nt | nt
COc1ccc(-c2nn(-c3ccccc3)cc2/C=C(\CC(=O)O)c2nc3ccccc3s2)cc1OC | i | 6.2* | i | 15.3 | i | i | 7.5%* | i | i
